Holding throughout (type): functional
Test [1] relates to Candida albicans. The experiment in a line: Antimicrobial activity against azole-resistant Candida albicans isolate CA10 assessed as growth at 0.25 ug/ml after 48 hrs by microdilution checkerboard technique relative to control. The procedure, abridged:
(§1)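 Checkerboard microdilution in RPMI 1640 (pH 7.0, 2% dextrose, 0.165 M MOPS). Azole dilutions run along columns and FK506 along rows, at 4× final concentration. Final inoculum 2.5 × 10^3 CFU/ml from Sabouraud-subcultured cells. Incubated 35°C for 48 h; OD read at 492 nm. Background from microorganism-free plates subtracted. Growth % = well OD / drug-free well OD. Triplicate on different days, values averaged.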
In general terms: Dilution methods test growth across graded concentrations, often in twofold steps.

For test [2], the system named is Candida albicans. The experiment in a line: Antimicrobial activity against azole-resistant Candida albicans isolate CA10 assessed as growth at 64 ug/ml after 48 hrs by microdilution checkerboard technique relative to control. The method in brief: (§2)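 CA10 in RPMI 1640 with 2% dextrose and 0.165 M MOPS, pH 7.0. Checkerboard used twofold dilutions, with azole alone in row H and the drug-free growth control in well H1. Final inoculum was 2.5 × 10^3 CFU/ml, incubated 35°C for 48 h, with OD read at 492 nm. Growth % = background-subtracted well OD / drug-free well OD. Run in triplicate on different days.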

The test system of test [3] is Candida albicans. In words: Antimicrobial activity against azole-resistant Candida albicans isolate CA10 assessed as growth at 0.25 ug/ml cotreated with 0.002 ug/ml calcineurin signaling inhibitor Tacrolimus after 48 hrs by microdilution checkboard technique relative to control. Also noted: scale not given: the % may be the effect or the level left. The procedure, abridged: as §1

Test [4] deals with Candida albicans. The experiment in a line: Antimicrobial activity against azole-resistant Candida albicans isolate CA10 assessed as growth at 1 ug/ml cotreated with 0.008 ug/ml calcineurin signaling inhibitor Tacrolimus after 48 hrs by microdilution checkboard technique relative to control. Also noted: scale not given: the % may be the effect or the level left. The method in brief:
(§3)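 Checkerboard microdilution in MOPS-buffered RPMI 1640 (pH 7.0, 2% dextrose). Final ranges: azole 0.125–128 μg/ml (FLC) or 0.008–8 μg/ml (ITR, VRC), tacrolimus 0.002–0.125 μg/ml; solvent 1% in single-drug wells. Inoculum 2.5 × 10^3 CFU/ml, 35°C, 48 h. Growth % = background-subtracted OD492 of each well / drug-free well. Triplicate on different days.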

Test [5] relates to Candida albicans. The experiment in a line: Antimicrobial activity against azole-resistant Candida albicans isolate CA10 assessed as growth at 0.004 ug/ml after 48 hrs by microdilution checkerboard technique relative to control. The procedure, abridged: as §3
The subject of test [6] is Candida albicans. The experiment in a line: Antimicrobial activity against azole-resistant Candida albicans isolate CA10 assessed as growth at 2 ug/ml cotreated with 0.125 ug/ml calcineurin signaling inhibitor tacrolimus after 48 hrs by microdilution checkerboard technique relative to control. On the set-up: scale not given: the % may be the effect or the level left. The method in brief: as §3

Test [7] deals with Candida albicans. In words: Antimicrobial activity against azole-resistant Candida albicans isolate CA10 assessed as growth at 8 ug/ml cotreated with 0.125 ug/ml calcineurin signaling inhibitor Tacrolimus after 48 hrs by microdilution checkboard technique relative to control. On the set-up: scale not given: the % may be the effect or the level left. The procedure, abridged: as §2

Test [8] deals with Candida albicans. In words: Antimicrobial activity against azole-resistant Candida albicans isolate CA10 assessed as growth at 1 ug/ml cotreated with 0.031 ug/ml calcineurin signaling inhibitor tacrolimus after 48 hrs by microdilution checkerboard technique relative to control. On the set-up: scale not given: the % may be the effect or the level left. The method in brief:
as §1

Test [9] has as its system Candida albicans. The experiment in a line: Antimicrobial activity against azole-resistant Candida albicans isolate CA10 assessed as growth at 16 ug/ml cotreated with 0.125 ug/ml calcineurin signaling inhibitor tacrolimus after 48 hrs by microdilution checkerboard technique relative to control. Also noted: scale not given: the % may be the effect or the level left. The method in brief:
as §3

Test [10] relates to Candida albicans. In words: Antimicrobial activity against azole-resistant Candida albicans isolate CA10 assessed as growth at 128 ug/ml cotreated with 0.004 ug/ml calcineurin signaling inhibitor Tacrolimus after 48 hrs by microdilution checkboard technique relative to control. On the set-up: scale not given: the % may be the effect or the level left. The procedure, abridged:
as §3

The test system of test [11] is Candida albicans. In words: Antimicrobial activity against azole-resistant Candida albicans isolate CA10 assessed as growth at 1 ug/ml cotreated with 0.004 ug/ml calcineurin signaling inhibitor Tacrolimus after 48 hrs by microdilution checkboard technique relative to control. On the set-up: scale not given: the % may be the effect or the level left. The method in brief: as §3

For test [12], the system named is Candida albicans. The experiment in a line: Antimicrobial activity against azole-resistant Candida albicans isolate CA10 assessed as growth at 1 ug/ml cotreated with 0.063 ug/ml calcineurin signaling inhibitor Tacrolimus after 48 hrs by microdilution checkboard technique relative to control. On the set-up: scale not given: the % may be the effect or the level left. The method in brief: as §3

Test [13] deals with Candida albicans. In words: Antimicrobial activity against azole-resistant Candida albicans isolate CA10 assessed as growth at 0.125 ug/ml cotreated with 0.002 ug/ml calcineurin signaling inhibitor Tacrolimus after 48 hrs by microdilution checkboard technique relative to control. On the set-up: scale not given: the % may be the effect or the level left. The procedure, abridged:
as §3

Test [14] relates to Candida albicans. The experiment in a line: Antimicrobial activity against azole-resistant Candida albicans isolate CA10 assessed as growth at 0.5 ug/ml cotreated with 0.002 ug/ml calcineurin signaling inhibitor tacrolimus after 48 hrs by microdilution checkerboard technique relative to control. On the set-up: scale not given: the % may be the effect or the level left. The method in brief: as §3

The subject of test [15] is Candida albicans. The experiment in a line: Antimicrobial activity against azole-resistant Candida albicans isolate CA10 assessed as growth at 0.25 ug/ml co-treated with 0.008 ug/ml calcineurin signaling inhibitor tacrolimus after 48 hrs by microdilution checkboard technique relative to control. Also noted: scale not given: the % may be the effect or the level left. The procedure, abridged:
as §1

The test system of test [16] is Candida albicans. The experiment in a line: Antimicrobial activity against azole-resistant Candida albicans isolate CA10 assessed as growth at 32 ug/ml cotreated with 0.063 ug/ml calcineurin signaling inhibitor Tacrolimus after 48 hrs by microdilution checkboard technique relative to control. On the set-up: scale not given: the % may be the effect or the level left. The method in brief: as §2

Test [17] deals with Candida albicans. In words: Antimicrobial activity against azole-resistant Candida albicans isolate CA10 assessed as growth at 8 ug/ml co-treated with 0.004 ug/ml calcineurin signaling inhibitor tacrolimus after 48 hrs by microdilution checkboard technique relative to control. On the set-up: scale not given: the % may be the effect or the level left. The method in brief: as §2

The subject of test [18] is Candida albicans. In words: Antimicrobial activity against azole-susceptible Candida albicans isolate CA14 after 48 hrs by broth microdilution method. Particulars: isolate CA14, 48 h. The procedure, abridged:
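CLSI M27-A2 broth microdilution was run in RPMI 1640 (pH 7.0, 2% dextrose, 0.165 M MOPS). Inoculum was 2.5 × 10^3 CFU/ml, incubated 35°C for 48 h without shaking. Plates were read visually (0–5 scale) and at OD 492 nm. MIC80 = lowest concentration giving an 80% absorbance decrease vs drug-free control. Triplicate.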

Test [19] has as its system Candida albicans. The experiment in a line: Antimicrobial activity against azole-resistant Candida albicans isolate CA10 assessed as growth at 32 ug/ml co-treated with 0.125 ug/ml calcineurin signaling inhibitor tacrolimus after 48 hrs by microdilution checkboard technique relative to control. On the set-up: scale not given: the % may be the effect or the level left. The procedure, abridged: as §2

For test [20], the system named is Candida albicans. The experiment in a line: Antimicrobial activity against azole-resistant Candida albicans isolate CA15 cotreated with calcineurin signaling inhibitor Tacrolimus after 48 hrs by microdilution checkerboard technique. Particulars: isolate CA15, 48 h. The procedure, abridged:
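Checkerboard microdilution in MOPS-buffered RPMI 1640 (pH 7.0, 2% dextrose) with 2.5 × 10^3 CFU/ml for 48 h at 35°C. Final FK506 was 0.002–0.125 μg/ml. Azole finals were FLC 0.125–128 μg/ml, and ITR and VRC 0.008–8 μg/ml. MIC80 is an 80% OD492 decrease vs drug-free control. Interaction was scored by FICI (synergy ≤0.5, antagonism >4) and by ΔE from triplicates.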

The subject of test [21] is Candida albicans. The experiment in a line: Antimicrobial activity against azole-resistant Candida albicans isolate CA10 assessed as growth at 128 ug/ml co-treated with 0.031 ug/ml calcineurin signaling inhibitor tacrolimus after 48 hrs by microdilution checkboard technique relative to control. On the set-up: scale not given: the % may be the effect or the level left. The procedure, abridged: as §1

For test [22], the system named is Candida albicans. In words: Antimicrobial activity against azole-resistant Candida albicans isolate CA10 assessed as growth at 2 ug/ml cotreated with 0.002 ug/ml calcineurin signaling inhibitor tacrolimus after 48 hrs by microdilution checkerboard technique relative to control. On the set-up: scale not given: the % may be the effect or the level left. The method in brief:
as §3

In brackets after ≈: the same amount, converted by molar mass.

For `OC(Cn1cncn1)(Cn1cncn1)c1ccc(F)cc1F` [FLUCONAZOLE], the Activity with Candida albicans [1] amounted to 63%; with Candida albicans [2] it was 48%; with Candida albicans [3], 61%; with Candida albicans [4] it was 25%; in the test on Candida albicans [5] it was 99%; in the test with Candida albicans [6], 12%. Besides, the Activity in the test with Candida albicans [7] worked out at 2%; with Candida albicans [8] it was 17%; in the test with Candida albicans [9], 3%; in the test on Candida albicans [10] it was 45%; in the test on Candida albicans [11], 29%; in the test with Candida albicans [12], 18%. Besides, the Activity was found to be 76% with Candida albicans [13]; 55% in the test on Candida albicans [14]; 39% in the test on Candida albicans [15]; 1% in the test on Candida albicans [16]; 34% in the test with Candida albicans [17]; 0% in the test on Candida albicans [19]. Besides, the results for the Activity with Candida albicans [21] and in the test with Candida albicans [22] were 14% and 48%, respectively. In addition, the minimum inhibitory concentration (MIC) was 0.5 µg/mL (≈ 1.63 µM) against Candida albicans [18] and 0.5 µg/mL in the test with Candida albicans [20].

The MIC is the lowest concentration that inhibits growth of the organism.
